Laboratory results as given in ChEMBL document CHEMBL1132312, “Conformationally constrained butyrophenones with mixed dopaminergic (D(2)) and serotoninergic (5-HT(2A), 5-HT(2C)) affinities: synthesis, pharmacology, 3D-QSAR, and molecular modeling of (aminoalkyl)benzo- and -thienocycloalkanones as putative atypical antipsychotics” (J Med Chem, 1999).

Columns and labels:
[1] = pA2 value was evaluated by measuring the inhibition of the 5-HT-induced contraction of rat aorta.; type: functional, tissue-based
Method in brief: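 Thoracic aorta rings, denuded, from male 250-350-g Sprague-Dawley rats. Isometric force recorded after 60 min equilibration under 2 g load, then sensitized with 10 µM 5-HT for 8 min.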

[2] = molecular target: T1, 5-hydroxytryptamine receptor 2A (Rattus norvegicus, UniProt P14842); assay: In vitro ability to displace [3H]ketanserin binding from 5-hydroxytryptamine 2A receptor in rat membrane.
T1 sequence (P14842 whole entry): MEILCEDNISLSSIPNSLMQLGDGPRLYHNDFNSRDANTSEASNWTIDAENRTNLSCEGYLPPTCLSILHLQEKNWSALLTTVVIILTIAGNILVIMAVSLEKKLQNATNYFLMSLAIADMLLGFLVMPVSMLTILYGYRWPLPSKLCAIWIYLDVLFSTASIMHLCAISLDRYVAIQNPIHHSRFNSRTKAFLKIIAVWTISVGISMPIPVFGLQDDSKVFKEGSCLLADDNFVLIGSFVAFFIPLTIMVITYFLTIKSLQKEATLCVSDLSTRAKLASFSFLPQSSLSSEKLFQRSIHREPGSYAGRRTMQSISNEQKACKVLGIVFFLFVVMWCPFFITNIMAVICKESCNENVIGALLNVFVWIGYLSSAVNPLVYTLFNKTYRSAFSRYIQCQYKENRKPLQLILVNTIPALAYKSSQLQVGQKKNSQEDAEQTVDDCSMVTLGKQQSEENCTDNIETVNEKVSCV

[3] = tested on: Mus musculus; assay: In vivo Antipsychotic activity was quantified by inhibition of apomorphine-induced climbing(CL 95%) by mice; type: functional
Method in brief: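 Male CD1 mice given test drug or vehicle, then 2 mg/kg apomorphine 30 min later. Housed singly in wire cylinders; 6 per dose, 12 controls. Climbing scored 0-2 every 10 min over 30 min. Scores at 20 and 30 min summed and averaged per group. ED50 from nonlinear curve fitting.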

[4] = tested on: Mus musculus; assay: In vivo Antipsychotic activity was quantified by induction of catalepsy in mice; type: functional
Method in brief: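 Male CD1 mice, 27 ± 3 g, 6-12 per group, tested 30 min after dosing. Forepaws placed on one horizontal wire, hindpaws on another 6 cm away and 2 cm lower. Holding the posture for more than 30 s scored as catalepsy. ED50 by Litchfield-Wilcoxon.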

[5] = molecular target: T2, D(1A) dopamine receptor (Rattus norvegicus, UniProt P18901); assay: In vitro ability to displace [3H]SCH-23390 binding from Dopamine 1 (D1) receptor in rat striatal membrane.; type: cell membranes
T2 sequence (P18901 whole entry): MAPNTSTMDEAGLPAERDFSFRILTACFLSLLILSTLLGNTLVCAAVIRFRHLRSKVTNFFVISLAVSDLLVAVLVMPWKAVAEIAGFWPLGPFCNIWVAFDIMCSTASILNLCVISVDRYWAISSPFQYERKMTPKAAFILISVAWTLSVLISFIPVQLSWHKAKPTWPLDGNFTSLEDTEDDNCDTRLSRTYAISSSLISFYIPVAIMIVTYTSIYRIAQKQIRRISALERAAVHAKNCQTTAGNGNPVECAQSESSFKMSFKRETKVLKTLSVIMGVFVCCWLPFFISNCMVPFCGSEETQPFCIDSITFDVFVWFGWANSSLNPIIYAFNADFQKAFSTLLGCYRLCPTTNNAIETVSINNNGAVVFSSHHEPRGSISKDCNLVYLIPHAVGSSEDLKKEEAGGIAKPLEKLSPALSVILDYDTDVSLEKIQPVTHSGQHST

[6] = molecular target: T2, D(1A) dopamine receptor; assay: In vitro ability to displace [3H]SCH-23390 binding from Dopamine receptor D1 in rat striatal membrane.; type: cell membranes
Method in brief: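 Striatal membranes from male Sprague-Dawley rats, washed in Tris-HCl with 5 mM EDTA. Resuspended at 1.00 mg wet weight/750 µL in 50 mM Tris-HCl pH 7.4 with 120 mM NaCl, 5 mM KCl, 2 mM CaCl2 and 1 mM MgCl2. [3H]SCH23390 competition in duplicate, 15 min at 37 °C, filtered. Nonspecific binding defined with 1 µM final SCH23390. Ki = IC50/(1 + D/Kd).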

[7] = molecular target: T1, 5-hydroxytryptamine receptor 2A; assay: Compound was tested in vitro for its binding affinity towards 5-hydroxytryptamine 2A receptor from rat frontal cortex using [3H]-ketanserin as radioligand; type: tissue-based
Method in brief: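 Frontal cortex from male 200-250-g Sprague-Dawley rats, homogenized in 0.32 M sucrose, then washed. Pellet incubated 15 min at 37 °C to strip endogenous 5-HT. Assay buffer Tris-HCl pH 8.07 with 4 mM CaCl2 and 0.1% ascorbic acid. [3H]ketanserin competition run in triplicate, 30 min at 37 °C, with GF/C filtration. Nonspecific binding defined with methysergide. Ki = IC50/(1 + D/Kd), with Kd taken from saturation binding.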

Row | Structure (SMILES) | Ki [2] [nM] | Ki [5] [nM] | Ki [6] [nM] | Ki [7] [nM] | pA2 [1] | ED50 [3] [mg/kg] | ED50 [4] [mg/kg]
1 | O=C1CC(CN2CCC(C(=O)c3ccc(F)cc3)CC2)Cc2ccccc21 (stereo unspecified) |  |  |  |  | 7.86 |  | 
2 | COc1ccccc1N1CCN(CC2CC(=O)c3ccccc3C2)CC1 (stereo unspecified) | 513 |  |  |  | 6.48 |  | 
3 | COc1ccccc1N1CCN(CCC2CCc3sccc3C2=O)CC1.Cl (stereo unspecified) | 145 | 5370 |  |  | 6.95 | > 8 | > 8
4 | COc1ccccc1N1CCN(CC2CC(=O)c3ccccc32)CC1.Cl (stereo unspecified) | 891 |  | 3720 |  | 6.21 | > 8 | > 8
5 | Cl.O=C(CCCN1CCN(CC2CC(=O)c3ccsc3C2)CC1)c1ccc(F)cc1 (stereo unspecified) | 107 | 1350 |  |  | 7.79 | > 8 | > 2
6 | Cl.O=C1c2ccsc2CCC1CCN1CCC(c2noc3cc(F)ccc23)CC1 (stereo unspecified) |  | 295 |  | 2.75 | 9.87 | 0.79 | > 2
7 | Cl.O=C(CCCN1CCN(CC2CC(=O)c3ccccc32)CC1)c1ccc(F)cc1 (stereo unspecified) | 45.7 |  | 7080 |  | 7.2 | > 8 | > 8
8 | COc1ccccc1N1CCN(CC2CC(=O)c3ccsc3C2)CC1.Cl (stereo unspecified) | 1510 | > 10000 |  |  | 5.9 | > 8 | > 8
9 | Cl.O=C1CC(CN2CCC(C(=O)c3ccc(F)cc3)CC2)Cc2sccc21 (stereo unspecified) | 57.5 | 427 |  |  | 7.82 | 1.25 | > 16
10 | Cl.O=C(CCCN1CCN(CCC2CCc3sccc3C2=O)CC1)c1ccc(F)cc1 (stereo unspecified) |  | 3090 |  | 288 | 6.83 | > 15 | > 15
11 | O=C(c1ccc(F)cc1)C1CCN(CCC2Cc3ccccc3C2=O)CC1 (stereo unspecified) |  |  |  |  | 8.12 |  | 
12 | O=C(c1ccc(F)cc1)C1CCN(CCC2CCc3ccccc3C2=O)CC1 (stereo unspecified) |  |  |  |  | 7.47 |  | 
13 | COc1ccccc1N1CCN(CCC2CCc3ccccc3C2=O)CC1 (stereo unspecified) | 40.7 |  | 1480 |  | 6.72 |  | 
14 | O=C(CCCN1CCN(CCC2Cc3ccccc3C2=O)CC1)c1ccc(F)cc1 (stereo unspecified) | 123 | 1320 |  |  | 7.3 |  | 
15 | O=C(CCCN1CCN(CCC2Cc3sccc3C2=O)CC1)c1ccc(F)cc1 (stereo unspecified) | 42.7 |  | 324 |  | 7.63 | 3.34 | > 15
16 | O=C(CCCN1CCN(CCC2CCc3ccccc3C2=O)CC1)c1ccc(F)cc1 (stereo unspecified) | 72.4 | 1350 |  |  | 7.35 |  | 
17 | CN1CCN(C2=Nc3cc(Cl)ccc3Nc3ccccc32)CC1 [CLOZAPINE] |  |  |  |  |  | 2.21 | > 50
18 | O=C(CCCN1CCC(O)(c2ccc(Cl)cc2)CC1)c1ccc(F)cc1 [HALOPERIDOL] |  |  |  |  |  | 0.14 | 0.67
19 | Cc1nc2n(c(=O)c1CCN1CCC(c3noc4cc(F)ccc34)CC1)CCCC2 [RISPERIDONE] |  |  |  |  |  | 0.09 | > 2

The next lines start with results.

Row | Ki [2] [nM] | Ki [5] [nM] | Ki [6] [nM] | Ki [7] [nM] | Structure (SMILES) | pA2 [1] | ED50 [3] [mg/kg] | ED50 [4] [mg/kg]
20 | 17.8 |  |  |  | O=C(CCCN1CCN(CC2CC(=O)c3ccccc3C2)CC1)c1ccc(F)cc1 (stereo unspecified) | 7.27 |  | 
21 | 4.68 | 129 |  |  | Cl.O=C1CC(CN2CCC(c3noc4cc(F)ccc34)CC2)Cc2sccc21 (stereo unspecified) | 9.13 | 1.46 | > 8
22 | 6.76 | 135 |  |  | Cl.O=C1c2sccc2CCC1CCN1CCC(c2noc3cc(F)ccc23)CC1 (stereo unspecified) |  | 0.5 | > 2
23 | 1.45 |  | 1380 |  | Cl.O=C(c1ccc(F)cc1)C1CCN(CCC2CCc3sccc3C2=O)CC1 (stereo unspecified) | 9.02 | 2.03 | > 4
24 | 26.3 |  | 1550 |  | Cl.O=C1CC(CN2CCC(C(=O)c3ccc(F)cc3)CC2)c2ccccc21 (stereo unspecified) | 8.13 | > 7 | > 4
25 | 1.74 |  | 126 |  | Cl.O=C1c2ccsc2CC1CCN1CCC(c2noc3cc(F)ccc23)CC1 (stereo unspecified) |  | 0.47 | > 20
26 | 11.2 | 562 |  |  | Cl.O=C(c1ccc(F)cc1)C1CCN(CCC2CCc3ccsc3C2=O)CC1 (stereo unspecified) |  | 1.98 | > 4
27 | 13.2 |  |  |  | O=C(c1ccc(F)cc1)C1CCN(CCC2CCCc3ccccc3C2=O)CC1 (stereo unspecified) | 6.75 |  | 
28 | 7.08 |  | 2510 |  | O=C(O)C(=O)O.O=C(c1ccc(F)cc1)C1CCN(CCC2Cc3sccc3C2=O)CC1 (stereo unspecified) | 8.92 | 65 | > 16
